ChEMBL document CHEMBL4808187, “Antiarrhythmic Hit to Lead Refinement in a Dish Using Patient-Derived iPSC Cardiomyocytes” (J Med Chem, 2021)
Active and inactive are the calls of the source. The rule behind the calls is not given here.

How the values were obtained:
[1] = Metabolic stability in human liver S9 fraction assessed as half life at 50 uM measured upto 60 mins by HPLC method; assay type: ADME, subcellular
How it was run: (§1)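 Human liver microsomes (0.4–0.5 mg protein) or S-9 (1 mg) with 50 μM compound in 50 mM potassium phosphate pH 7.4 plus NADPH-generating system, 37 °C shaking for 0, 7, 15, 30, 60 min; stopped with cold acetonitrile; HPLC C18, isocratic water/acetonitrile with 0.05% TFA, UV 275.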

[2] = Metabolic stability in human liver microsomes assessed as half life at 50 uM measured upto 60 mins by HPLC method; assay type: ADME, Microsome; how it was run: as §1
[3] = Toxicity in ip dosed BALB/c mouse assessed as lethal dose; assay type: organism-based; settings: in vivo
[4] = Toxicity in BALB/c mouse assessed as behavioral effects at 100 mg/kg, ip monitored for 30 mins; assay type: organism-based; settings: in vivo, 0.5 h
How it was run: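 Adult male BALB/c mice, four per compound, 100 mg/kg i.p.; behaviour (lethargy, immobilization, seizures, shaking) observed for 30 min; lethality recorded at 24 h.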

[5] = Metabolic stability in human liver S9 fraction assessed as compound remaining at 50 uM after 1 hr by HPLC method; assay type: ADME, subcellular; settings: read-out: Stabilty; how it was run: as §1
[6] = Metabolic stability in human liver microsomes assessed as compound remaining at 50 uM after 1 hr by HPLC method; assay type: ADME, Microsome; settings: read-out: Stabilty; how it was run: as §1
[7] = Toxicity in BALB/c mouse assessed as lethargy at 100 mg/kg, ip monitored for 30 mins; assay type: organism-based; settings: in vivo, 0.5 h
[8] = Toxicity in BALB/c mouse assessed as central nervous system effects at 100 mg/kg, ip; assay type: organism-based; settings: in vivo
[9] = (§2) Antiarrhythmic activity in patient-derived hiPSC-CMs carrying LQT3 mutation assessed as cessation dose for cell beating; assay type: functional, Homo sapiens, iPSC-CM
[10] = Antiarrhythmic activity in patient-derived hiPSC-CMs carrying LQT3 mutation assessed as shortening of action potential duration; assay type: functional, Homo sapiens; settings: ipsc-cm
[11] = Antiarrhythmic activity in patient-derived hiPSC-CMs carrying LQT3 mutation assessed as fold shortening of action potential duration relative to control; assay type: functional, Homo sapiens, iPSC-CM
[12] = Antiarrhythmic activity in patient-derived hiPSC-CMs carrying LQT3 mutation assessed as shortening dose of action potential; assay type: functional, Homo sapiens, iPSC-CM
[13] = Antiarrhythmic activity in hiPSC-CMs assessed as cessation dose of cell beating; settings: human, ipsc-cm
[14] = Antiarrhythmic activity in hiPSC-CMs assessed as dose for induction of early after depolarizations; settings: human, ipsc-cm
[15] = Antiarrhythmic activity in hiPSC-CMs assessed as prolongation of action potential; parameters: species or system Homo sapiens, iPSC-CM
[16] = Inhibition of sodium channel (unknown origin) expressed in HEK cells assessed as reduction in late inward sodium current by automated patch clamp method; assay type: cell-based; settings: Homo sapiens, HEK293
[17] = Inhibition of sodium channel (unknown origin) expressed in HEK cells assessed as reduction in peak sodium current by automated patch clamp method; assay type: cell-based; settings: Homo sapiens, HEK293
[18] = Inhibition of potassium channel (unknown origin) expressed in CHO cells assessed as reduction in potassium current by automated patch clamp method; assay type: cell-based
[19] = Chemical stability in pH 7.4 phosphate buffer assessed as half life at 100 uM by RP-HPLC analysis; assay type: physicochemical
[20] = Chemical stability in pH 3 phosphate buffer assessed as half life at 100 uM by RP-HPLC analysis; assay type: physicochemical
[21] = Tmax in Sprague-Dawley rat at 5 mg/kg, iv measured upto 25 hrs by LCMS analysis; assay type: ADME, organism-based; settings: in vivo
[22] = Tmax in Sprague-Dawley rat at 25 mg/kg, po measured upto 25 hrs by LCMS analysis; assay type: ADME, organism-based; settings: in vivo
[23] = Cmax in Sprague-Dawley rat at 5 mg/kg, iv measured upto 25 hrs by LCMS analysis; assay type: ADME, organism-based; parameters: route intravenous, dose 5 mg/kg, time <=25; settings: in vivo
[24] = Cmax in Sprague-Dawley rat at 25 mg/kg, po measured upto 25 hrs by LCMS analysis; assay type: ADME, organism-based; parameters: route oral, dose 25 mg/kg, time <=25; settings: in vivo
[25] = AUC in Sprague-Dawley rat at 5 mg/kg, iv measured upto 25 hrs by LCMS analysis; assay type: ADME, organism-based; parameters: route intravenous, dose 5 mg/kg, time <=25; settings: in vivo
[26] = AUC in Sprague-Dawley rat at 25 mg/kg, po measured upto 25 hrs by LCMS analysis; assay type: ADME, organism-based; parameters: route oral, dose 25 mg/kg, time <=25; settings: in vivo
[27] = Half life in Sprague-Dawley rat at 5 mg/kg, iv measured upto 25 hrs by LCMS analysis; assay type: ADME, organism-based; settings: in vivo
[28] = Half life in Sprague-Dawley rat at 25 mg/kg, po measured upto 25 hrs by LCMS analysis; assay type: ADME, organism-based; settings: in vivo
[29] = Oral bioavailability in Sprague-Dawley rat at 25 mg/kg measured upto 25 hrs by LCMS analysis; assay type: ADME, organism-based; settings: in vivo
Cytochrome P450 3A4 = Cytochrome P450 3A4 (Homo sapiens, UniProt P08684); assay: Drug metabolism assessed as human CYP3A4-mediated metabolism per ug protein; assay type: ADME; settings: recombinant enzyme
Chain of Cytochrome P450 3A4 (P08684 whole entry): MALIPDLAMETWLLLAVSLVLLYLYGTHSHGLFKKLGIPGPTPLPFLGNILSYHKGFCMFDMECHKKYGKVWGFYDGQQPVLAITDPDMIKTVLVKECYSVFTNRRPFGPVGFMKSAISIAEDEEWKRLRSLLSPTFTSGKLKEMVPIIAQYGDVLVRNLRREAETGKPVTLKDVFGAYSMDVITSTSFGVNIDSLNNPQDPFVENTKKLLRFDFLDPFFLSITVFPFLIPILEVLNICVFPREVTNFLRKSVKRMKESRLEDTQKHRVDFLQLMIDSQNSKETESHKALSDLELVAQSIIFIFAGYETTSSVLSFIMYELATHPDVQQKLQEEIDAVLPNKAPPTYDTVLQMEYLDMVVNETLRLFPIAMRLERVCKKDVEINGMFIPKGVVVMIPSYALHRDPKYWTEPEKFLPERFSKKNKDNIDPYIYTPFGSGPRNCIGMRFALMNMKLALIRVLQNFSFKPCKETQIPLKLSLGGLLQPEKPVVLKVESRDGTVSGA

Cytochrome P450 3A5 = Cytochrome P450 3A5 (Homo sapiens, UniProt P20815); assay: Drug metabolism assessed as human CYP3A5-mediated metabolism per ug protein; assay type: ADME; settings: recombinant enzyme
Chain of Cytochrome P450 3A5 (P20815 whole entry): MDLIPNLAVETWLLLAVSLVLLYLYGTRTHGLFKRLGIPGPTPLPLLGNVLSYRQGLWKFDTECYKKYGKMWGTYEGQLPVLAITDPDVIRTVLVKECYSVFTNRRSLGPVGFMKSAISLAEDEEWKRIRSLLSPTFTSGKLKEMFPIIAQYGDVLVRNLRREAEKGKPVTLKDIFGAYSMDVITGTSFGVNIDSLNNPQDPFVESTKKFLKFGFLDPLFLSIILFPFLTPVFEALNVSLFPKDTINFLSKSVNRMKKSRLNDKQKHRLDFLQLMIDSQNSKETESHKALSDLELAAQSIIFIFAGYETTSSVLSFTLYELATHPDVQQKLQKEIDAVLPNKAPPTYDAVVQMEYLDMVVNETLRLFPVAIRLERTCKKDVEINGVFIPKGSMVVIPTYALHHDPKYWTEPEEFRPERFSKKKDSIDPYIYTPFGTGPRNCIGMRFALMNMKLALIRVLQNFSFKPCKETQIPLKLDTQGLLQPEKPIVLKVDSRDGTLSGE

Cytochrome P450 2D6 = Cytochrome P450 2D6 (Homo sapiens, UniProt P10635); assay: Drug metabolism assessed as human CYP2D6-mediated metabolism per ug protein; assay type: ADME; settings: recombinant enzyme
Chain of Cytochrome P450 2D6 (P10635 whole entry): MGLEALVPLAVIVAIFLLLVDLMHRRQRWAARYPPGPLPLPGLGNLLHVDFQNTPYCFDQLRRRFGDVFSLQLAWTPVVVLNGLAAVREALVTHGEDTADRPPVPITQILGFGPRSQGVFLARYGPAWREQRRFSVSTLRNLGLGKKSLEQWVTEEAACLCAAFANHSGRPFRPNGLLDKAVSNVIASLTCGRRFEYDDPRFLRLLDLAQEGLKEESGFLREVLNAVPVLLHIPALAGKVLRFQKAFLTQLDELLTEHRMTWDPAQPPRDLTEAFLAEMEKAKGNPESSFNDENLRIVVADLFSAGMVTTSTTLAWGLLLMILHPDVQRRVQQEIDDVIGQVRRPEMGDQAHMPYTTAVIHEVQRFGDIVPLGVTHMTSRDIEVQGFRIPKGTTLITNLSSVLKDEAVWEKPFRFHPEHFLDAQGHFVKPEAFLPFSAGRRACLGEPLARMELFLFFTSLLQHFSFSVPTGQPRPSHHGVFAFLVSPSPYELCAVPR

Homo sapiens [30] = organism: Homo sapiens; assay: Selectivity index, ratio of IC50 for potassium channel (unknown origin) expressed in CHO cells assessed as reduction in potassium current to IC50 for sodium channel (unknown origin) expressed in HEK cells assessed as reduction in late inward sodium current
iPSC-CM = assay: as §2; assay type: functional; settings: Homo sapiens
Homo sapiens [31] = organism: Homo sapiens; assay: Selectivity index, ratio of IC50 for sodium channel (unknown origin) expressed in HEK cells assessed as reduction in peak sodium current to IC50 for sodium channel (unknown origin) expressed in HEK cells assessed as reduction in late inward sodium current; assay type: cell-based
[32] = Antiarrhythmic activity in hiPSC-CMs assessed as fold prolongation of action potential relative to control; settings: human, ipsc-cm
[33] = Potency index, ratio of mexiletine EC50 to test compound EC50 for antiarrhythmic activity in hiPSC-CMs expressing LQT3 mutation assessed as shortening of action potential duration; assay type: functional, Homo sapiens, iPSC-CM

Cc1cc(C)cc(OC[C@H](N)c2ccccc2)c1.Cl
half-life at 50 µM [1]: 16.9 h
half-life at 50 µM [2]: 6.77 h
LD50 [3]: > 200 mg/kg
Activity [4]: Non-Toxic

Cc1cc(C)cc(OC[C@@H](N)c2ccccc2)c1.Cl
remaining at 1 h, 50 µM [5]: > 95%
remaining at 1 h, 50 µM [6]: > 95%
LD50 [3]: > 200 mg/kg
Activity [7]: Toxic
Activity [8]: Toxic

Cl.NC(COc1ccccc1C(F)(F)F)c1ccccc1 (racemic)
Activity [9]: 66 µM
EC50 ([10]; read-out: EC50): < 0.8 µM
fold change (FC) [11]: 1.783
Activity [12]: 22 µM
Activity [13]: 66 µM
Activity [14]: Not Active
EC50 ([15]; ipsc-cm): Not Active
IC50 [16]: 1.04 µM
IC50 [17]: 41.1 µM
IC50 [18]: 37.5 µM
half-life at 100 µM [19]: > 720 h
half-life at 100 µM [20]: > 360 h
Tmax [21]: 0.17 h
Tmax [22]: 1.5 h
Cmax [23]: 250 ng/mL
Cmax [24]: 226 ng/mL
AUC [25]: 544 ng·h/mL
AUC [26]: 1008 ng·h/mL
t1/2 [27]: 3.2 h
t1/2 [28]: 6.5 h
bioavailability [29]: 38%
Drug metabolism (Cytochrome P450 3A4): 15.4 pmol/min
Drug metabolism (Cytochrome P450 3A5): 42.6 pmol/min
Drug metabolism (Cytochrome P450 2D6): 43.6 pmol/min
Ratio IC50 (Homo sapiens [30]): 36.1

Cc1ccccc1OCC(N)c1ccccc1.Cl (racemic)
half-life at 100 µM [19]: > 720 h
half-life at 100 µM [20]: > 360 h

Cc1cccc(C)c1OCC(C)N (configuration not stated) [MEXILETINE]
Activity (iPSC-CM): inactive
EC50 ([10]; read-out: EC50): 1.8 µM
Activity [12]: 22 µM
Activity [13]: Not Active
Activity [14]: 200 µM
EC50 ([15]; Homo sapiens, iPSC-CM, read-out: EC50): 20.4 µM
IC50 [18]: 53.7 µM
Tmax [21]: 0.17 h
Tmax [22]: 1 h
Cmax [23]: 289 ng/mL
Cmax [24]: 167 ng/mL
AUC [25]: 447 ng·h/mL
AUC [26]: 839 ng·h/mL
t1/2 [27]: 10.6 h
t1/2 [28]: 11 h
bioavailability [29]: 37%
Drug metabolism (Cytochrome P450 3A4): 46.2 pmol/min
Drug metabolism (Cytochrome P450 3A5): 48.8 pmol/min
Drug metabolism (Cytochrome P450 2D6): 6 pmol/min

Cl.NC(COc1cc(C(F)(F)F)cc(C(F)(F)F)c1)c1ccccc1 (configuration not stated)
Activity [9]: 66 µM
EC50 ([10]; read-out: EC50): 23.1 µM
fold change (FC) [11]: 1.208
Activity [12]: 22 µM
Activity [13]: 133 µM
Activity [14]: Not Active
EC50 ([15]; ipsc-cm): Not Active
IC50 [16]: 1.03 µM
IC50 [17]: 20 µM
IC50 [18]: 7.16 µM
Ratio IC50 (Homo sapiens [31]): 19.4

COCCNC(COc1cccc(C)c1C)c1ccccc1.Cl (racemic)
Activity [9]: 200 µM
EC50 ([10]; read-out: EC50): 5.73 µM
fold change (FC) [11]: 1.508
Activity [12]: 133 µM
Activity [13]: Not Active
Activity [14]: Not Active
Activity [32]: Not Active
IC50 [16]: 0.747 µM
IC50 [17]: 25.8 µM
IC50 [18]: 27.6 µM
Ratio IC50 (Homo sapiens [31]): 34.5
half-life at 100 µM [19]: > 720 h
half-life at 100 µM [20]: > 720 h

Cc1ccccc1OC[C@@H](N)c1ccccc1.Cl
remaining at 1 h, 50 µM [5]: > 95%
half-life at 50 µM [2]: 2.27 h

Cc1ccccc1OC[C@H](N)c1ccccc1.Cl
half-life at 50 µM [1]: 6.8 h
half-life at 50 µM [2]: 6.08 h

Cc1cccc(C)c1OCC(C)NC(=O)c1ccccc1.Cl (configuration not stated)
Activity [9]: 133 µM
EC50 ([10]; read-out: EC50): 133 µM
fold change (FC) [11]: 1.45
Activity [12]: 66 µM
Activity [13]: 66 µM
Activity [14]: Not Active
EC50 ([15]; ipsc-cm): Not Active
Ratio EC50 [33]: 9

Cc1cc(C)cc(OCC(N)c2ccccc2)c1.Cl (racemic)
Activity [9]: 66 µM
EC50 ([10]; read-out: EC50): < 0.8 µM
fold change (FC) [11]: 1.279
Activity [12]: 7.4 µM
Activity [13]: 66 µM
Activity [14]: Not Active
EC50 ([15]; ipsc-cm): Not Active
IC50 [16]: 0.2 µM
IC50 [17]: 20.1 µM
IC50 [18]: 6.2 µM
half-life at 100 µM [19]: > 720 h
Drug metabolism (Cytochrome P450 3A4): Metabolite_Notdetected
Drug metabolism (Cytochrome P450 3A5): Metabolite_Notdetected
Drug metabolism (Cytochrome P450 2D6): 6.9 pmol/min
Ratio IC50 (Homo sapiens [30]): 31

Cc1ccc(C(N)COc2c(C)cccc2C)cc1.Cl (configuration not stated)
Activity [9]: 66 µM
EC50 [10]: Not Active
fold change (FC) [11]: 1.588
Activity [12]: 22 µM
Activity [13]: 66 µM
Activity [14]: Not Active
EC50 ([15]; ipsc-cm): Not Active
Ratio EC50 [33]: 7

Cc1cccc(C)c1OC[C@H](C)N [(S)-MEXILETINE]
Activity (iPSC-CM): inactive
EC50 ([10]; read-out: EC50): 0.8 µM
Activity [12]: 22 µM
Activity [13]: Not Active
Activity [14]: 200 µM
IC50 [17]: 128 µM
IC50 [18]: 54.3 µM
remaining at 1 h, 50 µM [5]: > 95%
remaining at 1 h, 50 µM [6]: > 95%

Cc1cccc(C)c1OC[C@@H](C)N [(R)-MEXILETINE]
Activity (iPSC-CM): inactive
EC50 ([10]; read-out: EC50): 0.96 µM
Activity [12]: 7.4 µM
Activity [13]: Not Active
Activity [14]: 200 µM
IC50 [17]: 129 µM
IC50 [18]: 84 µM
remaining at 1 h, 50 µM [5]: > 95%
remaining at 1 h, 50 µM [6]: > 95%
